Source: PubChem BioAssay
HSF1 inh – HSF1 inhibition; NIH3T3-HGL HSE-luciferase, MG132-induced, luminescence 8 h; active compounds read low; activity change, negative = inhibition, % at 7.5 µM (by protocol); actives 0.77% (n = 300,000); AID 2098;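 active = more than half of replicate wells show activity change below -50%, luminescence cut by over half; inconclusive = some wells, but at most half, below -50%; inactive = no replicate well below -50%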;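 also: luciferase reports HSF-1 transcriptional activity via heat shock element; 0% = median of DMSO wells and -100% = zero luminescence signal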
697 NFkB inh – lowers PMA/ionomycin-induced NF-kB signal in 697 B cells; 697 B-cell NF-kB luciferase reporter, 16 h; AID 435022; actives 0.33% (n = 330,000); inhibition, % at 4 µM; in the data active = inhibition above about 35%
Jurkat NFkB inh – lowers PMA/ionomycin-induced NF-kB signal in Jurkat cells | AID 435003 | inhibition, % at 4 µM | actives 0.53% (n = 330,000) | PMA/ionomycin-induced NF-kB luciferase reporter, luminescence; in the data active = inhibition above about 50%
T cruzi repl – T. cruzi replication inhibition; inhibition, % (test concentration not listed); AID 1885; T. cruzi beta-gal in NIH3T3, luminescence, 90 h; actives 1.4% (n = 300,000);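 active = mean inhibition across valid replicates above about 55%, limit read from the data; inconclusive = mean below that limit but half or more replicates reach it; inactive = mean below it, under half of replicates reach it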;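 also: signal also drops with host cell toxicity which is not excluded here; 0% = plate median of DMSO wells and 100% = zero luminescence signal; higher percent means less beta-gal luminescence so fewer parasites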
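System – NIH/3T3 host cells with β-galactosidase reporter T. cruzi · Doses – single 50 nL compound addition per well in DMSO · Reagent – 5000 T. cruzi trypomastigotes/well · Medium – Low-serum DMEM with 2% FBS · Timing – ≥90 h infection period, 3 h prior cell attachment · Evaluation – parasite load inhibition, % · Technique – GalScreen luminescence, 60 min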
HSF-1 act – increases HSF-1 driven luciferase reporter signal. activation, % at 9 µM. actives 1.7% (n = 300,000). NIH3T3-HGL HSF-1 luciferase reporter, MG132, 8 h; 100% = twice DMSO control signal;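 active = mean replicate activation of at least 50% with a set share of replicates each reaching 50%; inconclusive = only one of those two conditions met; inactive = mean below 50% and too few replicates reaching it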;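 also: 0% = median of the neutral control wells and 100% = twice that signal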
GPR7 antagonist – human neuropeptides B/W receptor 1 antagonism; GPR7-expressing cells, fluorescence antagonist assay; inhibition, % at 4.4 µM; AID 1861; actives 1.1% (n = 290,000); P48145; in the data active = inhibition above about 16%, passing the limit was not always enough;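 also: cells stimulated with the agonist NPW; 0% = agonist with vehicle and 100% = vehicle without agonist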
Target sequence (P48145 whole entry, looked up): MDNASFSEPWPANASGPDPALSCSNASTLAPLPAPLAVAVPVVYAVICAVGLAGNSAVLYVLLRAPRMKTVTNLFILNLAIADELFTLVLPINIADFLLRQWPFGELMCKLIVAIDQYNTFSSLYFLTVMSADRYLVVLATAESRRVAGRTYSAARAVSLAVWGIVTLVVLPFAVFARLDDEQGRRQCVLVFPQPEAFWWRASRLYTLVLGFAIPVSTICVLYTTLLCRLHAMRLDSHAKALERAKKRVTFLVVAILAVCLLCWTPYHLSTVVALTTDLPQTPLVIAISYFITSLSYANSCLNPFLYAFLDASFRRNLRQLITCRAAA
* hit, by the source's call; ? = inconclusive; . = no result given. Hits are enriched below; roughly 4.8% of the tested compounds scored in any of these assays.

SMILES | HSF1 inh | 697 NFkB inh | Jurkat NFkB inh | T cruzi repl | HSF-1 act | GPR7 antagonist
CCOC(=O)CNC(=O)Cn1cnc2c(nnn2-c2cccc(OC)c2)c1=O | 3.3 | -6.0 | -0.7 | -12.8 | 5.2 | -1.9
COc1cc(OC)cc(C(=O)NCC(=O)OCc2nc3ccccc3s2)c1 | 10.5 | -125.8 | -114.8 | -6.3 | 6.5 | -14.8
CC(Sc1nncs1)C(=O)NCC(=O)Nc1ccc(F)c(F)c1F (stereo not given) | -8.1 | -2.3 | -7.6 | -10.4 | 1.0 | -6.7
Clc1nc2c(-c3ccccc3)nnn2c2ccccc12 | 58.2 | -0.6 | -10.6 | 64.3* | ? | -10.4
CC1CCN(CC(=O)c2cccs2)CC1 | -62.0* | 13.6 | -25.3 | -14.4 | -66.0 | -4.6
COc1cc2nc(NC(=O)c3ccc(Cl)cc3)sc(=O)c2cc1OC | 8.2 | 8.3 | -3.2 | -16.9 | 56.9* | 23.3
CCCNC(=O)c1ccc(COc2ccc(CCC)cc2OC)o1 | -56.2* | -91.7 | 1.9 | 0.6 | -66.4 | 3.6
COC(=O)C1=C(C)N(CCc2cc(OC)c(OC)c(OC)c2)C(=O)N[C@H]1c1ccc(Br)cc1 | 4.8 | 19.9 | 20.1 | 9.9 | 23.9 | -21.6
O=C(CN1C(=O)CNC1=O)Nc1cc(Cl)cc(Cl)c1 | . | 14.5 | 6.2 | . | . | .
COCCCN1CCc2[nH]c(=S)[nH]c(=O)c2C1 | 21.1 | -10.8 | -18.8 | -11.2 | 58.1* | -1.7
CC(C)C(=O)N1CCN(c2ccc(NC(=O)c3ccc([N+](=O)[O-])o3)cc2Cl)CC1 | . | . | . | . | . | -1.5
COC(=O)c1c(-c2ccc(OC)cc2)sc2cc3c(cc12)OCO3 | . | -96.8 | -69.8 | . | . | .
CCOc1ccc(C(=O)OC2CCN(C)CC2)cc1 | -3.9 | -10.1 | -46.9 | 37.5 | -9.8 | -11.0
CCCc1ccc2oc(C(=O)NCCN3CCCC(C(N)=O)C3)c(C)c2c1 (stereo not given) | 4.5 | -3.1 | 5.4 | -3.5 | -8.6 | -1.7
COc1cccc(CNc2ccc(C)c(Cl)c2)c1 | -11.8 | -11.3 | -12.1 | 1.9 | 14.8 | -6.9
COc1ccc(C(=O)N=c2sc3c(C)ccc(OC)c3n2C)cc1OC | 41.5 | -105.5 | -58.7 | 47.4 | 62.4* | -0.9
COCCSc1nc(N)c(NC(=O)c2ccco2)c(=O)[nH]1 | -0.3 | 0.2 | 16.0 | -14.0 | 6.9 | -17.2
O=C(NC(=S)Nc1ccc(Oc2ccccc2)cc1)c1ccc(Cl)cc1 | -15.3 | -9.0 | 0.8 | 61.9* | -17.6 | 1.5
COCc1cc(=O)oc2cc(NC(=O)c3ccc(C(C)(C)C)cc3)ccc12 | 10.5 | -6.1 | -30.4 | -8.4 | 56.8* | -15.6
Cc1nnc2c3ccccc3c(-c3cccc4ccccc34)nn12 | . | . | . | . | . | -9.9
COc1ccccc1NS(=O)(=O)c1cccc(NC(=O)Nc2ccc(Cl)cc2)c1 | 1.1 | -11.2 | -5.4 | 66.7* | 6.3 | -4.8
O=C(Nc1cccc(Cl)c1)Nc1nnc(CC2=CCCCC2)s1 | -5.9 | -4.7 | -10.5 | 19.1 | -4.8 | -4.3
O=C(NN=C1CCCC1)c1[nH]c2ccc(Br)cc2c1-c1ccccc1 | . | 31.4 | 2.0 | . | . | 6.8
CC(C)Cn1c(N)c(C(=O)COC(=O)c2cc(F)cc(F)c2)c(=O)n(C)c1=O | -2.8 | 13.5 | -4.1 | -2.2 | 5.1 | 18.1*
CCn1ccnc1CN(C)Cc1cn(-c2ccc(C)cc2)nc1-c1cccc(C)c1 | 21.6 | 5.9 | -4.5 | 66.4* | 40.1 | -1.1
SMILES | HSF1 inh | 697 NFkB inh | Jurkat NFkB inh | T cruzi repl | HSF-1 act | GPR7 antagonist
CC(C)(C)c1ccc(C(=O)NCC(=O)OCc2ccc([N+](=O)[O-])cc2)cc1 | -1.3 | -1.6 | -9.2 | -12.3 | 11.3 | 19.7
Cn1cc([N+](=O)[O-])c(C(=O)Nc2nccs2)n1 | 48.9 | 13.0 | 7.3 | -30.7 | 76.8* | 9.0
Cc1c(Cl)cccc1NC(=O)Cn1c(CCC(=O)O)ccc1-c1ccccc1 | 6.2 | 9.7 | -0.9 | -11.2 | 8.8 | 5.9
N=c1n(CCN2CCCCC2)c2ccccc2n1CC(O)c1ccc(Cl)c(Cl)c1 (stereo not given) | 2.9 | 6.2 | 16.3 | 59.3* | -1.1 | 36.2*
CCN(C(=O)CC(C)C)c1nnc(Cn2nnc3ccccc32)s1 | . | -20.0 | 12.5 | 16.8 | . | 18.9
COc1ccc(-c2c[n+]3c4n2CCCCC4=C(c2ccccc2)C3)cc1 | -3.5 | 16.6 | 15.0 | 61.7* | 9.6 | -10.9
CC(C)OC(=O)c1cn(-c2ccccc2)nc1-c1ccco1 | 36.2 | 21.8 | 7.8 | 55.9* | 40.0 | -0.1
CC(C)(C)NC(=O)CSc1ncnc2c1nnn2Cc1ccccc1Cl | 86.1 | -8.9 | -2.4 | 28.7 | 112.3* | 9.5
O=C(O)Cn1c(SCCOc2ccc(Cl)cc2)nc2ccccc21 | 26.9 | -2.9 | -4.2 | 4.9 | 63.1* | -12.4
Cc1cc2c(c(/C=C/C(=O)c3ccccc3)c1)OC1(C=C2)Oc2ccccc2C(=O)N1C (stereo not given) | 45.6 | -38.4 | 0.1 | 42.5 | 74.1* | -6.0
CCc1ccc(C(=O)Cc2cc3cccc(OC)c3oc2=O)cc1 | 35.7 | -35.7 | -46.9 | 3.5 | 79.8* | -11.3
CC(C)Cn1c(N)c(C(=O)COC(=O)C2=COCCO2)c(=O)n(C)c1=O | -6.2 | -10.9 | -7.0 | 1.8 | 20.2 | 18.5*
CCn1ncc(CNC(=O)c2cccc([N+](=O)[O-])c2)c1C | -3.7 | 17.0 | 8.4 | -15.5 | 3.3 | -2.0
CC(=O)Nc1cccc(OCc2cnc(Cl)s2)c1 | . | -8.6 | -8.0 | . | . | 19.9*
COc1cccc(N(C(=O)c2nc3nccc(C)n3n2)c2nc3ccccc3s2)c1 | 69.2 | -132.8 | -99.6 | 14.5 | 121.0* | 7.5
COc1ccc(OC)c(S(=O)(=O)Nc2ccccc2O)c1 | 67.4 | 6.2 | -9.5 | 5.4 | 90.2* | .
COc1ccc(/C=C\c2nc(=O)c3ccccc3o2)cc1 | 23.8 | 9.1 | -22.0 | -39.2 | 75.8* | -26.4
Cc1c(C(=O)NCC2COc3ccccc3O2)oc2ccc(S(=O)(=O)N3CC(C)CC(C)C3)cc12 (stereo not given) | -0.8 | -23.4 | 3.8 | 63.5* | -0.3 | -3.2
O=C(Nc1ccc(N2CCN(C(=O)c3ccc(Cl)cc3)CC2)cc1)c1ccc(Br)o1 | 19.1 | -27.0 | 5.5 | 69.9* | 34.8 | 8.4
COc1ccc(Cl)cc1NC(=O)c1noc(C)c1[N+](=O)[O-] | 4.2 | 16.5 | 2.1 | -14.4 | 3.8 | -9.2
COC(=O)c1cc(C(=O)c2ccccc2)n2c(=O)/c(=C\N(C)C)sc12 | -8.2 | 32.3 | 9.7 | 9.7 | -21.0 | -1.9
Cc1ccc(S(=O)(=O)Nc2ccc(C(=O)N3CCN(c4ccccc4O)CC3)cc2)cc1[N+](=O)[O-] | -3.5 | 12.1 | 8.7 | 15.1 | 8.1 | .
O=C(Nc1cc(Cl)cc(Cl)c1)C1CCCC1 | -1.0 | -1.7 | -15.7 | 6.5 | 2.4 | -14.4
S=C(Nc1ccc2nsnc2c1)N1CCCCCC1 | 41.1 | -28.2 | 3.4 | 22.7 | 61.9* | -7.1
